Experimental data collected from several papers.
Compare with care: the assays were run in different laboratories.
Target: Dual specificity mitogen-activated protein kinase kinase 1 (MAP2K1, Homo sapiens, UniProt Q02750)

Compound | effect on | mode | technique | concentration | measurement | result
CO[C@@H]1[C@H](N(C)C(=O)c2ccccc2)C[C@H]2O[C@]1(C)n1c3ccccc3c3c4c(c5c6ccccc6n2c5c31)C(=O)NC4 | enzyme activity | inhibitor | – | 1 µM | inhibition | 30%
N#Cc1ccc(NC(=O)Nc2ccccc2)cc1 | cell-free assay | – | competition with immobilised ligand | 25 µM | remaining binding | 66%
CCCCC(=O)Nc1ccc(-c2ccc3ncn(CCC)c(=O)c3c2)cn1 | binding | – | competition with immobilised ligand | 0.5 µM | remaining binding | 52%
Cc1cc(O)c(-c2ccc([C@@H](C)CN(C)C)cc2)c2c1[nH]c(=O)c1sccc12 | enzyme activity | inhibitor | – | 0.1 µM | inhibition | 8.68%
Cc1ccc(NC(=O)c2ccnc(C(F)(F)F)c2)cc1-c1cc(OCCO)nc(N2CCOCC2)c1 | binding | – | competition with immobilised ligand | 1 µM | remaining binding | 86%
COc1ccc2oc(-c3ccc4nc(N)oc4c3)c/c(=N\c3ccccc3NC(=O)CCN)c2c1 | binding | – | – | 1 µM | remaining binding | 102%
COc1ccc2[nH]c3c4[nH]c5ccc(OC)cc5c4c4c(c3c2c1)C(=O)NC4=O | binding | – | competition with immobilised ligand | 1 µM | remaining binding | 70%
C=CC(=O)N1CCC[C@@H](n2nc(-c3ccc(Oc4ccccc4)cc3)c3c(N)ncnc32)C1 | enzyme activity | inhibitor | – | 1 µM | inhibition | 84%
